Experimental data reported in ChEMBL document CHEMBL4118021, “Studies of TAK1-centered polypharmacology with novel covalent TAK1 inhibitors” (Bioorg Med Chem, 2017).
The source made the active and inactive calls. The rule behind the calls is not given here.

Key:
[1] = target: Cyclin-dependent kinase 5 (Homo sapiens) (UniProt Q00535); assay: Inhibition of CDK5 in human SKCO1 cells at 1 uM after 4 hrs using biotin labeled DLKPQNLLINR probe by mass-spectrometric analysis relative to control; assay type: cell-based
Chain of Cyclin-dependent kinase 5 (Homo sapiens) (Q00535 whole entry, looked up): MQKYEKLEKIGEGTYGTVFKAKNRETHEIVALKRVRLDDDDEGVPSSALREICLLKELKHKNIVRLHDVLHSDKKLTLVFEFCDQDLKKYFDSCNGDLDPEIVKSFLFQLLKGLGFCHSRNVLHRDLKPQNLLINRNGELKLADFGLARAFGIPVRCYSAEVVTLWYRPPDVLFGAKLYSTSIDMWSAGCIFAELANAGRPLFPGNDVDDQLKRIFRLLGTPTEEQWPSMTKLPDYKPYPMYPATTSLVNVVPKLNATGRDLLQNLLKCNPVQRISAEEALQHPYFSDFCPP

[2] = target: Tyrosine-protein kinase FRK (Homo sapiens) (UniProt P42685); assay: Inhibition of FRK in human SKCO1 cells at 1 uM after 4 hrs using biotin labeled HEIKLPVK probe by mass-spectrometric analysis relative to control; assay type: cell-based
Chain of Tyrosine-protein kinase FRK (Homo sapiens) (P42685 whole entry): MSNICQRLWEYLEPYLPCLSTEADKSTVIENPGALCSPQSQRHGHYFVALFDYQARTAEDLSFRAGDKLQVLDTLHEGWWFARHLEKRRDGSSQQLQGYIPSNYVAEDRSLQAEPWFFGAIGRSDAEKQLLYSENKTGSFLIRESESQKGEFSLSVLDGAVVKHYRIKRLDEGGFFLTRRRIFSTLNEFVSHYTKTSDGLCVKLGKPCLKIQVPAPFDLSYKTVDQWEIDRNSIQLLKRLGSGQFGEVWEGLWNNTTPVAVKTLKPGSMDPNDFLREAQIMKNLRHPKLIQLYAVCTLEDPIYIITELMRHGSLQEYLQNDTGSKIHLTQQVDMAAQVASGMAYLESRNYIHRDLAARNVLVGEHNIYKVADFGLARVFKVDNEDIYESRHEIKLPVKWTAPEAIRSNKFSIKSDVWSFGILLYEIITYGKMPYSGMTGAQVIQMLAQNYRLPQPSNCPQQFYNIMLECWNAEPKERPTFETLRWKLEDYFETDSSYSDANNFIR

[3] = target: T1, Dual specificity mitogen-activated protein kinase kinase 3 (Homo sapiens) (UniProt P46734); assay: Inhibition of MAP2K3 in human SKCO1 cells at 1 uM after 4 hrs using biotin labeled DVKPSNVLINK probe by mass-spectrometric analysis relative to control; assay type: cell-based
T1 sequence (whole entry): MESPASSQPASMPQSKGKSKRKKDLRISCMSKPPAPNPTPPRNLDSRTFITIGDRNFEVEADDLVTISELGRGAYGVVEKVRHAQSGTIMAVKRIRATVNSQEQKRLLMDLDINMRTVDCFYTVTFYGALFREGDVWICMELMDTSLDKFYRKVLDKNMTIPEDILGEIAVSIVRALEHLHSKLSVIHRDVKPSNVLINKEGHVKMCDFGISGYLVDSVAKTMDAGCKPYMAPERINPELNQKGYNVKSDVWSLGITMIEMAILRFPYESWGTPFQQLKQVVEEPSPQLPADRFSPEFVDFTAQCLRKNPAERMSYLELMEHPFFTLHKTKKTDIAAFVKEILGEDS

[4] = target: T2, Dual specificity mitogen-activated protein kinase kinase 4 (Homo sapiens) (UniProt P45985); assay: Inhibition of MAP2K4 in human SKCO1 cells at 1 uM after 4 hrs using biotin labeled DIKPSNILLDR probe by mass-spectrometric analysis relative to control; assay type: cell-based
T2 sequence (whole entry): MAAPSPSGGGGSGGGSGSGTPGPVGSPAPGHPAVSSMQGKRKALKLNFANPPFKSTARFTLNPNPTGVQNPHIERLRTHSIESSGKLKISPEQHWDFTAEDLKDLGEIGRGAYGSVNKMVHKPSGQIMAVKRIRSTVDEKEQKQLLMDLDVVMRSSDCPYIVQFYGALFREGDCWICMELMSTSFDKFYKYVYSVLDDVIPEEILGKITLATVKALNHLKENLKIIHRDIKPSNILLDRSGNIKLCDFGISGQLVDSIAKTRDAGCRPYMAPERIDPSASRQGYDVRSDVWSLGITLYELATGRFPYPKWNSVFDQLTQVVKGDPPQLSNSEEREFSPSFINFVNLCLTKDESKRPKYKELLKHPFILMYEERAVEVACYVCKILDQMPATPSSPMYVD

[5] = target: Serine/threonine-protein kinase greatwall (Homo sapiens) (UniProt Q96GX5); assay: Inhibition of MASTL in human SKCO1 cells at 1 uM after 4 hrs using biotin labeled LYAVKVVK probe by mass-spectrometric analysis relative to control; assay type: cell-based
Chain of Serine/threonine-protein kinase greatwall (Homo sapiens) (Q96GX5 whole entry): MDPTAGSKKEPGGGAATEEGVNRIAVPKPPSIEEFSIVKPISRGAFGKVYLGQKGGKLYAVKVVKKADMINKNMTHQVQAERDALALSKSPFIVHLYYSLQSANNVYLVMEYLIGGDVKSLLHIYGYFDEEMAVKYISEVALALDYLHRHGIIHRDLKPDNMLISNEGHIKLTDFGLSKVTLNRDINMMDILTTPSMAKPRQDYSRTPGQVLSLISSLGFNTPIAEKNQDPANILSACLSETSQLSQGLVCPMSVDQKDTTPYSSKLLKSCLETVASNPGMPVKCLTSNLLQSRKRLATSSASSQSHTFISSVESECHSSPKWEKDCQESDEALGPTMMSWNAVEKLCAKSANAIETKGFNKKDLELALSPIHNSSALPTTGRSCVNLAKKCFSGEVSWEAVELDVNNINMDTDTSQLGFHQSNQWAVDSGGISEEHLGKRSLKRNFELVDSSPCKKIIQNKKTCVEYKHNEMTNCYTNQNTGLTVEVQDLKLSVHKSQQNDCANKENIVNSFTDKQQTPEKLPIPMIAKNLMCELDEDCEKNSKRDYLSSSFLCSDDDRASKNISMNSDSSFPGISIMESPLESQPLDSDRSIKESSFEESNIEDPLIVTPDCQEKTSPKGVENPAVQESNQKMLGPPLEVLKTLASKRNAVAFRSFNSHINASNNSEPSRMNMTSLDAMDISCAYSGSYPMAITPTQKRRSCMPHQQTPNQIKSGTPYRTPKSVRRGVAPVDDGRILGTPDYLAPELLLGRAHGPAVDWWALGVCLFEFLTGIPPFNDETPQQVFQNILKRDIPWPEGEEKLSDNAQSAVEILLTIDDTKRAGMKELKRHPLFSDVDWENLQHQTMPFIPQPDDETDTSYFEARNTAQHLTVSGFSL

[6] = target: Phosphatidylinositol 3-kinase catalytic subunit type 3 (Homo sapiens) (UniProt Q8NEB9); assay: Inhibition of PIK3C3 in human SKCO1 cells at 1 uM after 4 hrs using biotin labeled TEDGGKYPVIFKHGDDLRQDQLILQIISLMDK probe by mass-spectrometric analysis relative to control; assay type: cell-based
Chain of Phosphatidylinositol 3-kinase catalytic subunit type 3 (Homo sapiens) (Q8NEB9 whole entry): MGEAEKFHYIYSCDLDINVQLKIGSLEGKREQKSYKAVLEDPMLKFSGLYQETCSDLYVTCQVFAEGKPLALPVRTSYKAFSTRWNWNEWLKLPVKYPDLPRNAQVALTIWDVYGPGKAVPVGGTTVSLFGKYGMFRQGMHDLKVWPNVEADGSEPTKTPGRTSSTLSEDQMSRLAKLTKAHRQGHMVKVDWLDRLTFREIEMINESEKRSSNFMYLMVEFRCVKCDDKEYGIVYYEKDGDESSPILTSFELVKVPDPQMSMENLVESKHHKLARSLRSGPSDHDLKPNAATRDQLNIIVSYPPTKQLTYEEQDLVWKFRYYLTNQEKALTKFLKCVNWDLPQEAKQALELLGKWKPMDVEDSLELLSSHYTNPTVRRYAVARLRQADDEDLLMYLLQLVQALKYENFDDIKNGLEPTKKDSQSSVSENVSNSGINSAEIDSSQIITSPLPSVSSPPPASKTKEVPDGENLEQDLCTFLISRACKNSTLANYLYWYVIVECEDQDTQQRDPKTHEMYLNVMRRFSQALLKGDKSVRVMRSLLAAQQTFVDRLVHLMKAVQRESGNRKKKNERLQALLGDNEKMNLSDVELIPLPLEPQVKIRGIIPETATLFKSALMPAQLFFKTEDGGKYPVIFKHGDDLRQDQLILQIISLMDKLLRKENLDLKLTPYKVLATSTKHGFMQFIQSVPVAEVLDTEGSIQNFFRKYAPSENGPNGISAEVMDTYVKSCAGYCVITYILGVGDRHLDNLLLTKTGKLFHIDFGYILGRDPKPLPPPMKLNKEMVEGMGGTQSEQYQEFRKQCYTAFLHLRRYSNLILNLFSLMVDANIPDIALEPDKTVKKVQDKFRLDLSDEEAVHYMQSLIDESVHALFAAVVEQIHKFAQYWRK

[7] = target: Phosphatidylinositol 5-phosphate 4-kinase type-2 alpha (Homo sapiens) (UniProt P48426); assay: Inhibition of PIP4K2A in human SKCO1 cells at 1 uM after 4 hrs using biotin labeled AKELPTLKDNDFINEGQK probe by mass-spectrometric analysis relative to control; assay type: cell-based
Chain of Phosphatidylinositol 5-phosphate 4-kinase type-2 alpha (Homo sapiens) (P48426 whole entry): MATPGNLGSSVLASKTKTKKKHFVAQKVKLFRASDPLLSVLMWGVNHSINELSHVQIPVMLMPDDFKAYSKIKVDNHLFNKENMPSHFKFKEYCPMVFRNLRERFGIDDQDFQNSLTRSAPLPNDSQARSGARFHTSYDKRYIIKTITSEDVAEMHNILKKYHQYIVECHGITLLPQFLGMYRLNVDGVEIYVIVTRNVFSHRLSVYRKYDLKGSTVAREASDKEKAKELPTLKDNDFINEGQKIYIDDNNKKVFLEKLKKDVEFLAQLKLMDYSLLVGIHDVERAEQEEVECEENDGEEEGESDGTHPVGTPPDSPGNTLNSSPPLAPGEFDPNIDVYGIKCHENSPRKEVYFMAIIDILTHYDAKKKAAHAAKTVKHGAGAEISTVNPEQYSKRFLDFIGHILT

[8] = tested on: SK-CO-1; assay: Antiproliferative activity against human SKCO1 cells harboring KRAS G12V mutant after 72 hrs by CellTiter-Glo assay; assay type: functional, cell-based; details: SK-CO-1, 72 h
[9] = tested on: PANC-1; assay: Antiproliferative activity against human PANC1 cells harboring KRAS G12D mutant after 72 hrs by CellTiter-Glo assay; assay type: functional, cell-based; details: PANC-1, 72 h
[10] = tested on: ASPC1; assay: Antiproliferative activity against human AsPC1 cells harboring KRAS G12D mutant after 72 hrs by CellTiter-Glo assay; assay type: functional, cell-based; details: ASPC1, 72 h
[11] = target: T3, Mitogen-activated protein kinase kinase kinase 7 (Homo sapiens) (UniProt O43318); details: 0.6 uM
T3 sequence (whole entry): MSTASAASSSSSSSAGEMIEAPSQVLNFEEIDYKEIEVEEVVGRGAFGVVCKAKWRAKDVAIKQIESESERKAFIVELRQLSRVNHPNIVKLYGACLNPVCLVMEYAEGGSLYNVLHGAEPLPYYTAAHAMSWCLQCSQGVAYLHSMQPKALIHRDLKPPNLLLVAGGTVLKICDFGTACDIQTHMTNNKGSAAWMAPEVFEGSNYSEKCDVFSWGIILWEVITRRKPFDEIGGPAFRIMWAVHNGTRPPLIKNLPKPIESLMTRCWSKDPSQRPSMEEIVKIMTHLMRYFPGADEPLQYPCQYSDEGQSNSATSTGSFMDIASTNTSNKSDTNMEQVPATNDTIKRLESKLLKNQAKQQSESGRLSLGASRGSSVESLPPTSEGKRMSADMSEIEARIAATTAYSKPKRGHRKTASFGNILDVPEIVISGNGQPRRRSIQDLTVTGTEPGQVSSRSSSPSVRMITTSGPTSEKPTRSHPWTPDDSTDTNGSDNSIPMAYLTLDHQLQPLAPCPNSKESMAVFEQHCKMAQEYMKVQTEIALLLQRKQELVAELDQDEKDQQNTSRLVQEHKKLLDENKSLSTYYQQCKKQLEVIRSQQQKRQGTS

[12] = target: Mitogen-activated protein kinase 1 (Homo sapiens) (UniProt P28482); assay: Inhibition of Erk2 in human SKCO1 cells at 1 uM after 4 hrs using biotin labeled DLKPSNLLLNTTCDLK probe by mass-spectrometric analysis relative to control; assay type: cell-based
Chain of Mitogen-activated protein kinase 1 (Homo sapiens) (P28482 whole entry): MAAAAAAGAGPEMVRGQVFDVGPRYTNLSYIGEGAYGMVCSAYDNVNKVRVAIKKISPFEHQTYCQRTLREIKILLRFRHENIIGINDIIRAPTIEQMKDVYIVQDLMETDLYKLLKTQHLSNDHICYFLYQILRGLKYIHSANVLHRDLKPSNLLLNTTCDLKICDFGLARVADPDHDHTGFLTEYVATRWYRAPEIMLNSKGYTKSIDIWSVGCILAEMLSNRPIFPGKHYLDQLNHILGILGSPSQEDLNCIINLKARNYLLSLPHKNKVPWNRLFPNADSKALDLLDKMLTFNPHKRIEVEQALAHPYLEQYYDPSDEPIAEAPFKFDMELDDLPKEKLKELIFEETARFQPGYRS

[13] = target: SRSF protein kinase 1 (Homo sapiens) (UniProt Q96SB4); assay: Inhibition of SRPK1 in human SKCO1 cells at 1 uM after 4 hrs using biotin labeled IIHTDIKPENILLSVNEQYIR probe by mass-spectrometric analysis relative to control; assay type: cell-based
Chain of SRSF protein kinase 1 (Homo sapiens) (Q96SB4 whole entry): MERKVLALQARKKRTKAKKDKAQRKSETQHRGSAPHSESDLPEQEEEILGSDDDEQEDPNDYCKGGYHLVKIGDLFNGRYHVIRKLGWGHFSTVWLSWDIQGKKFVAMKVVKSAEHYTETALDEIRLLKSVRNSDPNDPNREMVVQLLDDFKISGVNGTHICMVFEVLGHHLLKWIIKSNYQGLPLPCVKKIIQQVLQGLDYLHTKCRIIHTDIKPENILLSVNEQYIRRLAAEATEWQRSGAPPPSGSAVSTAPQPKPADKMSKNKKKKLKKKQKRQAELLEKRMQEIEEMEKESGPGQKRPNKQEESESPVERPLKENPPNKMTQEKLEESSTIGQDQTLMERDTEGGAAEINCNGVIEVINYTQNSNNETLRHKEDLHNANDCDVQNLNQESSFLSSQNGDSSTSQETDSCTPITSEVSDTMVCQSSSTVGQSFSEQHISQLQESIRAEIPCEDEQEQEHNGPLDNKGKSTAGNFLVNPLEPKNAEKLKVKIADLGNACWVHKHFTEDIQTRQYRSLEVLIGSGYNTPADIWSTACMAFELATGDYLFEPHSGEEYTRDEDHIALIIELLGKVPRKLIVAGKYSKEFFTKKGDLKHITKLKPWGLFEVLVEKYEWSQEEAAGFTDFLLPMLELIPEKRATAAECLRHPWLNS
In short: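 Live SK-CO-1 cells exposed to compound at 1 μM or DMSO for 4 h (KiNativ). Lysates then labeled with lysine-reactive ATP/ADP-biotin probe, and probe-labeled kinase peptides quantified by mass spectrometry. Percent inhibition of probe-dependent recovery calculated relative to DMSO-treated cells.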

[14] = tested on: NALM-6; assay: Antiproliferative activity against human NALM6 cells harboring NARS A146T mutant at […] to […] nM after 72 hrs by CellTiter-Glo assay; assay type: functional, cell-based
[15] = tested on: HEL; assay: Antiproliferative activity against human HEL cells at […] to […] nM after 72 hrs by CellTiter-Glo assay; assay type: functional, cell-based
[16] = tested on: MAP4K2 / germinal center kinase (Homo sapiens); assay: Inhibition of GCK in human SKCO1 cells at 1 uM after 4 hrs using biotin labeled DIKGANLLLTLQGDVK probe by mass-spectrometric analysis relative to control

Structure (SMILES)	inhibition [1]	inhibition [2]	inhibition [3]	inhibition [4]	inhibition [5]	inhibition [6]	inhibition [7]	IC50 [8]	IC50 [9]	IC50 [10]	inhibition [11]	inhibition [12]	inhibition [13]	Activity [14]	Activity [15]	inhibition [16]
COc1cc(O)c2c(c1)/C=C/C[C@H](O)[C@H](O)C(=O)/C=C\C[C@H](C)OC2=O	2.1%	-9.6%	33.5%	26.2%	51.7%	15.1%	16.1%	0.25 µM	2.5 µM	6.02 µM	Active					
C=CC(=O)Nc1ccccc1Oc1nc(Nc2cnn(CCOC)c2)ncc1Cl	4.2%		10.9%		41.3%			0.318 µM	5.61 µM	1.34 µM		55.7%	-6.1%	inactive	inactive	34.3%
C=CC(=O)Nc1ccccc1Nc1nc(Nc2ccc(N3CCN(C)CC3)cc2)ncc1Cl		39.2%		24.9%		21.1%	2%				Active	42.6%	2.9%	inactive	inactive	37.1%
